Laboratory results reported in ChEMBL document CHEMBL2021899, “Anti-AIDS agents 89. Identification of DCX derivatives as anti-HIV and chemosensitizing dual function agents to overcome P-gp-mediated drug resistance for AIDS therapy” (Bioorg Med Chem Lett, 2012).

Columns and labels:
[1] = Cytotoxicity against human TZM-bl cells after 48 hrs by CytoTox-GloTM assay; format: cell-based
KB [2] = assay: Reversal of p-glycoprotein-mediated multidrug resistance in human vincristine-resistance KB cells assessed as potentiation of vincristine-induced cytotoxicity at 4 uM after 48 hrs by SRB assay; format: cell-based
Method in brief: (§1)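 Vincristine-resistant, P-gp over-expressing KB-vin cells were exposed to vincristine alone or with co-treatment by the test agent, with verapamil as positive control. Vincristine GI50 was read by SRB assay. Fold value = GI50 (vincristine alone) / GI50 (vincristine + test agent). At least three independent experiments.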

KB [3] = assay: Reversal of p-glycoprotein-mediated multidrug resistance in human vincristine-resistance KB cells assessed as potentiation of vincristine-induced cytotoxicity at 4 uM after 48 hrs by SRB assay relative to verapamil; format: cell-based; method in brief: as §1
[4] = system: Human immunodeficiency virus; assay: Antiviral activity against HIV/NL4-3 infected in human TZM-bl cells assessed as inhibition of viral replication after 48 hrs by luciferase reporter gene assay; format: functional, organism-based; settings: Human immunodeficiency virus 1, NL4-3, TZM-bl
KB [5] = assay: Cytotoxicity against human KB cells at 4 uM after 48 hrs by SRB assay; format: functional
KB [6] = assay: Ratio of GI50 for human vincristine-resistance KB cells to GI50 for wild type human KB cells; format: functional
[7] = target: ATP-dependent translocase ABCB1 (Homo sapiens, UniProt P08183); assay: Inhibition of p-glycoprotein-mediated doxorubicin efflux in human KB cells assessed as doxorubicin accumulation preincubated for 1 hr prior doxorubicin addition measured after 3 hrs by fluorometric assay; format: cell-based
ATP-dependent translocase ABCB1, sequence (P08183 whole entry): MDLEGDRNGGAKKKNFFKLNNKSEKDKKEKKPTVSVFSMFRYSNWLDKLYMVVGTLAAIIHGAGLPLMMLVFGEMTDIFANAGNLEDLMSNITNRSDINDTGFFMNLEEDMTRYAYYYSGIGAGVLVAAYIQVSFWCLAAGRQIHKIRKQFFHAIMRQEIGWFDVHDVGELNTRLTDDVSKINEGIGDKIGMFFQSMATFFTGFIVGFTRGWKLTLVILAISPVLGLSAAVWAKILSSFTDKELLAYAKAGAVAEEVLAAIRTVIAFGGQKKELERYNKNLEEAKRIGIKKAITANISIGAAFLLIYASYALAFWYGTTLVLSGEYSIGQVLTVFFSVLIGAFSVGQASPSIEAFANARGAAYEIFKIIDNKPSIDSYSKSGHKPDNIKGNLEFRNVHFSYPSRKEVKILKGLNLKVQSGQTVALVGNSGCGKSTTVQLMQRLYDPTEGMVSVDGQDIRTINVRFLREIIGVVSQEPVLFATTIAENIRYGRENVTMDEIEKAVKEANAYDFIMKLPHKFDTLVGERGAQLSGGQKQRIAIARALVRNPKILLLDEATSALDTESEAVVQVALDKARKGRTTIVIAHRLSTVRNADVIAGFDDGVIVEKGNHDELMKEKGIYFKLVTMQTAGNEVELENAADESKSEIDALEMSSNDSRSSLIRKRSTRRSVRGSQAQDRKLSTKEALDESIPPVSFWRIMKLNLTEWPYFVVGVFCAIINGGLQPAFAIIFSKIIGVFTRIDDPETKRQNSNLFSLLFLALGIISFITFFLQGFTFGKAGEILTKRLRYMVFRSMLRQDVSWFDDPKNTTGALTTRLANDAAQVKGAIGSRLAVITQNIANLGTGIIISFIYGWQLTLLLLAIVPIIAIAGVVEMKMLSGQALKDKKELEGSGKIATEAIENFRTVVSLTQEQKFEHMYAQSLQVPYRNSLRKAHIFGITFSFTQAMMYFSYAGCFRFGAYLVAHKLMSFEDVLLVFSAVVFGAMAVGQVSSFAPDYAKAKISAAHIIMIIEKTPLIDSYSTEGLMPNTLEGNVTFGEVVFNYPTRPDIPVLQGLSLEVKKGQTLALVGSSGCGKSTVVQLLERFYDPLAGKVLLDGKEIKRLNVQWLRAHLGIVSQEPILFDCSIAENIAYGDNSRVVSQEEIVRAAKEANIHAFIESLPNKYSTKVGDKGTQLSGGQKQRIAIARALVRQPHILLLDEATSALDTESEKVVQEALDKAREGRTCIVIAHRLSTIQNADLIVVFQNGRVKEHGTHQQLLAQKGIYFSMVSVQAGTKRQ
Method in brief: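 KB-vin cells were seeded at 5 × 10³ per well and grown 72 h at 37 °C in 5% CO2, then washed. They were pretreated with sample or vehicle for 1 h, then doxorubicin was added to 10 final and incubated 3 h. Cells were washed in ice-cold PBS and lysed in 1% SDS/PBS; fluorescence was read at Ex 488/Em 580 nm. Value = fluorescence with compound / without, after control subtraction. Verapamil served as positive control.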

| SMILES | IC50 [1] [nM] | fold change (FC) (KB [2]) | fold change (FC) (KB [3]) | EC50 [4] [nM] | GI50 (KB [5]) [nM] | RatioGI50 (KB [6]) | inhibition (INH) [7] |
| --- | --- | --- | --- | --- | --- | --- | --- |
| COc1c(Br)c2c(c3oc4ccccc4c(=O)c13)[C@@H](OC(=O)[C@@]13CCC(C)(C(=O)O1)C3(C)C)[C@@H](OC(=O)[C@@]13CCC(C)(C(=O)O1)C3(C)C)C(C)(C)O2 | > 10000 | 1650 | 20 |  |  |  |  |
| COc1ccc(CCN(C)CCCC(C#N)(c2ccc(OC)c(OC)c2)C(C)C)cc1OC (stereo unspecified) |  | 60 |  |  |  |  |  |
| COc1cc2c(c3oc4c(F)cccc4c(=O)c13)[C@@H](OC(=O)[C@@]13CCC(C)(C(=O)O1)C3(C)C)[C@@H](OC(=O)[C@@]13CCC(C)(C(=O)O1)C3(C)C)C(C)(C)O2 | > 10000 | 880 |  | 230 |  |  |  |
| COc1cc2c(c3oc4ccc(C)cc4c(=O)c13)[C@@H](OC(=O)[C@@]13CCC(C)(C(=O)O1)C3(C)C)[C@@H](OC(=O)[C@@]13CCC(C)(C(=O)O1)C3(C)C)C(C)(C)O2 | > 10000 | 388 |  | 65 |  |  |  |
| CC[C@]1(O)C[C@H]2CN(CCc3c([nH]c4ccccc34)[C@@](C(=O)OC)(c3cc4c(cc3OC)N(C=O)[C@H]3[C@@](O)(C(=O)OC)[C@H](OC(C)=O)[C@]5(CC)C=CCN6CC[C@]43[C@@H]65)C2)C1 [VINCRISTINE] |  |  |  |  | 2 | 1320 |  |
| CCc1cc(=O)c2c(C)cc3c(c2o1)[C@@H](OC(=O)[C@@]12CCC(C)(C(=O)O1)C2(C)C)[C@@H](OC(=O)[C@@]12CCC(C)(C(=O)O1)C2(C)C)C(C)(C)O3 | > 10000 | 677 |  | 100 |  |  | Active |
| COc1ccc2c(=O)c3c(OC)cc4c(c3oc2c1)[C@@H](OC(=O)[C@@]12CCC(C)(C(=O)O1)C2(C)C)[C@@H](OC(=O)[C@@]12CCC(C)(C(=O)O1)C2(C)C)C(C)(C)O4 | > 10000 | 98 |  | 362 |  |  |  |
| COc1cc2c(c3oc4ccccc4c(=O)c13)[C@@H](OC(=O)[C@@]13CCC(C)(C(=O)O1)C3(C)C)[C@@H](OC(=O)[C@@]13CCC(C)(C(=O)O1)C3(C)C)C(C)(C)O2 | > 10000 | 776 |  | 63 |  |  | Active |
| COc1cc(C)c2c(=O)c3c(OC)cc4c(c3oc2c1)[C@@H](OC(=O)[C@@]12CCC(C)(C(=O)O1)C2(C)C)[C@@H](OC(=O)[C@@]12CCC(C)(C(=O)O1)C2(C)C)C(C)(C)O4 | > 10000 | 518 |  | 140 |  |  |  |
| COc1cc2c(c3oc4cc(Br)ccc4c(=O)c13)[C@@H](OC(=O)[C@@]13CCC(C)(C(=O)O1)C3(C)C)[C@@H](OC(=O)[C@@]13CCC(C)(C(=O)O1)C3(C)C)C(C)(C)O2 | > 10000 | 264 |  |  |  |  |  |
| CCc1cc(=O)c2ccc3c(c2o1)[C@@H](OC(=O)[C@@]12CCC(C)(C(=O)O1)C2(C)C)[C@@H](OC(=O)[C@@]12CCC(C)(C(=O)O1)C2(C)C)C(C)(C)O3 | > 10000 | 132 |  | 70 |  |  |  |
| Cc1cc(=O)c2ccc3c(c2o1)[C@@H](OC(=O)[C@@]12CCC(C)(C(=O)O1)C2(C)C)[C@@H](OC(=O)[C@@]12CCC(C)(C(=O)O1)C2(C)C)C(C)(C)O3 | > 10000 | 88 |  | 100 |  |  |  |
| CC1(C)Oc2cc(O)c3c(=O)c4ccccc4oc3c2[C@@H](OC(=O)[C@@]23CCC(C)(C(=O)O2)C3(C)C)[C@H]1OC(=O)[C@@]12CCC(C)(C(=O)O1)C2(C)C | > 10000 | < 24 |  |  |  |  |  |
| COc1cc2c(c3oc4cccc(C)c4c(=O)c13)[C@@H](OC(=O)[C@@]13CCC(C)(C(=O)O1)C3(C)C)[C@@H](OC(=O)[C@@]13CCC(C)(C(=O)O1)C3(C)C)C(C)(C)O2 | > 10000 | 1390 | 20 | 150 |  |  |  |
| COc1cc2c(c3oc4ccc(F)cc4c(=O)c13)[C@@H](OC(=O)[C@@]13CCC(C)(C(=O)O1)C3(C)C)[C@@H](OC(=O)[C@@]13CCC(C)(C(=O)O1)C3(C)C)C(C)(C)O2 | > 10000 | 1150 | 20 | 100 |  |  |  |
| COc1cc2c(c3oc4c(C)cccc4c(=O)c13)[C@@H](OC(=O)[C@@]13CCC(C)(C(=O)O1)C3(C)C)[C@@H](OC(=O)[C@@]13CCC(C)(C(=O)O1)C3(C)C)C(C)(C)O2 | > 10000 | 1100 | 20 | 1520 |  |  |  |
| COc1cc2c(c3oc4cc(C)ccc4c(=O)c13)[C@@H](OC(=O)[C@@]13CCC(C)(C(=O)O1)C3(C)C)[C@@H](OC(=O)[C@@]13CCC(C)(C(=O)O1)C3(C)C)C(C)(C)O2 | > 10000 | 352 |  | 95 |  |  |  |
| CC1(C)Oc2ccc3c(=O)c4ccccc4oc3c2[C@@H](OC(=O)[C@@]23CCC(C)(C(=O)O2)C3(C)C)[C@H]1OC(=O)[C@@]12CCC(C)(C(=O)O1)C2(C)C | > 10000 | 1260 | 20 | 308 |  |  |  |
| COc1ccc2oc3c4c(cc(OC)c3c(=O)c2c1)OC(C)(C)[C@H](OC(=O)[C@@]12CCC(C)(C(=O)O1)C2(C)C)[C@@H]4OC(=O)[C@@]12CCC(C)(C(=O)O1)C2(C)C | > 10000 | 343 |  | 121 |  |  |  |
| Cc1cc(=O)c2c(C)cc3c(c2o1)[C@@H](OC(=O)[C@@]12CCC(C)(C(=O)O1)C2(C)C)[C@@H](OC(=O)[C@@]12CCC(C)(C(=O)O1)C2(C)C)C(C)(C)O3 | > 10000 | 910 | 20 | 36 |  |  | Active |
| COc1cccc2c(=O)c3c(OC)cc4c(c3oc12)[C@@H](OC(=O)[C@@]12CCC(C)(C(=O)O1)C2(C)C)[C@@H](OC(=O)[C@@]12CCC(C)(C(=O)O1)C2(C)C)C(C)(C)O4 | > 10000 | 1020 | 20 |  |  |  |  |
